# According to ChEMBL document CHEMBL1154728, “Synthesis of nitroimidazole derived oxazolidinones as antibacterial agents” (Eur J Med Chem, 2010):
# Tests used:
# Staphylococcus aureus [1] = assay: Antibacterial activity against methicillin resistant Staphylococcus aureus ATCC 70069 after 24 hrs by spectrophotometry; assay type: functional; settings: ATCC 70069, 24 h
# Procedure, shortened: (§1)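 Strains grown on nutrient agar at 37 °C for 24 h, then suspended in normal saline with 0.05% Tween 20 at about […] cells/mL (0.5 McFarland). Broth microdilution in Mueller Hinton broth per NCCLS. DMSO stock 1 mg/mL diluted into broth, then two-fold serial dilutions. Plates incubated at 35 °C in a moist, dark chamber. MIC read spectrophotometrically at 24 h.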
# Bacillus cereus = assay: Antibacterial activity against Bacillus cereus MTCC 430 after 24 hrs by spectrophotometry; assay type: functional; settings: MTCC 430, 24 h
# Procedure, shortened: (§2)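 Strains grown on nutrient agar at 37 °C for 24 h, suspended in normal saline with 0.05% Tween 20 to about […] cells/mL (0.5 McFarland). Broth microdilution per NCCLS in Mueller Hinton broth. Compounds dissolved in DMSO at 1 mg/mL (stock), serially two-fold diluted. Growth, drug and negative controls included. Incubation at 35 °C, moist and dark; MIC read spectrophotometrically at 24 h.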
# Enterococcus faecalis = assay: Antibacterial activity against Enterococcus faecalis MTCC439 after 24 hrs by spectrophotometry; assay type: functional; settings: MTCC439, 24 h; procedure, shortened: as §2
# Klebsiella pneumoniae = assay: Antibacterial activity against Klebsiella pneumoniae ATCC 27736 after 24 hrs by spectrophotometry; assay type: functional; settings: ATCC 27736, 24 h; procedure, shortened: as §2
# Staphylococcus aureus [2] = assay: Antibacterial activity against […] Staphylococcus aureus ATCC 29213 after 24 hrs by spectrophotometry; assay type: functional; settings: ATCC 29213, 24 h; procedure, shortened: as §1
# Staphylococcus aureus [3] = assay: Antibacterial activity against […] Staphylococcus aureus ATCC 25923 after 24 hrs by spectrophotometry; assay type: functional; settings: ATCC 25923, 24 h; procedure, shortened: as §1
# Streptococcus pyogenes = assay: Antibacterial activity against Streptococcus pyogenes after 24 hrs by spectrophotometry; assay type: functional; procedure, shortened: as §2
# L929 [4] = assay: Cytotoxicity against mouse L929 cells assessed as change in morphology at 50 ug/ml after 24 hrs by phase contrast microscopy; assay type: cell-based; settings: l929, 24 h
# Procedure, shortened: (§3)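 L929 fibroblasts in DMEM under 5% CO₂, switched to serum-free DMEM at 90% confluency, then exposed to compound for 24 h. Cells were fixed in the wells and stained with Giemsa for 30 min at 37 °C. Morphology was examined by phase contrast microscopy against untreated control cells.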
# L929 [5] = assay: Cytotoxicity against mouse L929 cells assessed as cell viability after 24 hrs by MTT assay; assay type: cell-based; settings: l929, 24 h
# Procedure, shortened: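 Mouse fibroblast L929 cells seeded at 1 × 10³ cells per well in DMEM under humidified 5% CO₂. Medium switched to serum-free DMEM at 90% confluency (5 h). Cells exposed 24 h to a two-fold series ([…], then 12.5 down to 0.09). MTT read-out: absorbance at 570 minus 630 nm taken as the viability index.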
# L929 [6] = assay: Cytotoxicity against mouse L929 cells assessed as change in morphology at 0.09 ug/ml after 24 hrs by phase contrast microscopy; assay type: cell-based; settings: l929, 24 h; procedure, shortened: as §3
structure (smiles),measurement,setting,value
CC(=O)NC[C@H]1CN(c2ccc(N3CCN(CCCn4c([N+](=O)[O-])cnc4C)CC3)c(F)c2)C(=O)O1,MIC,Staphylococcus aureus [1],6.25 µg/mL
same,MIC,Bacillus cereus,6.25 µg/mL
same,MIC,Enterococcus faecalis,12.5 µg/mL
same,MIC,Klebsiella pneumoniae,1.56 µg/mL
same,MIC,Staphylococcus aureus [2],12.5 µg/mL
same,MIC,Staphylococcus aureus [3],12.5 µg/mL
same,MIC,Streptococcus pyogenes,1.56 µg/mL
CC(=O)NC[C@H]1CN(c2ccc(N3CCN(CCCn4ccnc4[N+](=O)[O-])CC3)c(F)c2)C(=O)O1,MIC,Staphylococcus aureus [1],6.25 µg/mL
same,MIC,Bacillus cereus,6.25 µg/mL
same,MIC,Enterococcus faecalis,12.5 µg/mL
same,MIC,Klebsiella pneumoniae,0.78 µg/mL
same,MIC,Staphylococcus aureus [2],12.5 µg/mL
same,MIC,Staphylococcus aureus [3],6.25 µg/mL
same,MIC,Streptococcus pyogenes,0.78 µg/mL
CC(=O)NC[C@H]1CN(c2ccc(N3CCOCC3)c(F)c2)C(=O)O1 [LINEZOLID],MIC,Staphylococcus aureus [1],1.56 µg/mL
same,MIC,Bacillus cereus,0.78 µg/mL
same,MIC,Enterococcus faecalis,3.12 µg/mL
same,MIC,Klebsiella pneumoniae,1.56 µg/mL
same,MIC,Staphylococcus aureus [2],3.12 µg/mL
same,MIC,Staphylococcus aureus [3],1.56 µg/mL
same,MIC,Streptococcus pyogenes,1.56 µg/mL
CC(=O)NC[C@H]1CN(c2ccc(N3CCN(C(=O)Cn4cnc([N+](=O)[O-])c4)CC3)c(F)c2)C(=O)O1,MIC,Staphylococcus aureus [1],3.12 µg/mL
same,MIC,Bacillus cereus,6.25 µg/mL
same,MIC,Enterococcus faecalis,25 µg/mL
same,MIC,Klebsiella pneumoniae,25 µg/mL
same,MIC,Staphylococcus aureus [2],12.5 µg/mL
same,MIC,Staphylococcus aureus [3],12.5 µg/mL
same,MIC,Streptococcus pyogenes,1.56 µg/mL
CC(=O)NC[C@H]1CN(c2ccc(N3CCN(CC(O)Cn4c([N+](=O)[O-])cnc4C)CC3)c(F)c2)C(=O)O1 (stereo partly specified),MIC,Staphylococcus aureus [1],0.39 µg/mL
same,MIC,Bacillus cereus,0.78 µg/mL
same,MIC,Enterococcus faecalis,1.56 µg/mL
same,MIC,Klebsiella pneumoniae,> 50 µg/mL
same,MIC,Staphylococcus aureus [2],1.56 µg/mL
same,MIC,Staphylococcus aureus [3],3.12 µg/mL
same,MIC,Streptococcus pyogenes,0.39 µg/mL
CC(=O)NC[C@H]1CN(c2ccc(N3CCN(CCCn4cnc([N+](=O)[O-])c4)CC3)c(F)c2)C(=O)O1,Activity,L929 [4],Toxic
same,Activity,L929 [5],Toxic
same,MIC,Staphylococcus aureus [1],0.78 µg/mL
same,MIC,Bacillus cereus,0.78 µg/mL
same,Activity,L929 [6],Non-toxic
same,MIC,Enterococcus faecalis,0.78 µg/mL
same,MIC,Klebsiella pneumoniae,0.78 µg/mL
same,MIC,Staphylococcus aureus [2],0.78 µg/mL
same,MIC,Staphylococcus aureus [3],0.78 µg/mL
same,MIC,Streptococcus pyogenes,0.39 µg/mL
CC(=O)NC[C@H]1CN(c2ccc(N3CCN(C(=O)Cn4c([N+](=O)[O-])cnc4C)CC3)c(F)c2)C(=O)O1,MIC,Staphylococcus aureus [1],6.25 µg/mL
same,MIC,Bacillus cereus,1.56 µg/mL
same,MIC,Enterococcus faecalis,6.25 µg/mL
same,MIC,Klebsiella pneumoniae,3.12 µg/mL
same,MIC,Staphylococcus aureus [2],6.25 µg/mL
same,MIC,Staphylococcus aureus [3],6.25 µg/mL
same,MIC,Streptococcus pyogenes,1.56 µg/mL
CC(=O)NC[C@H]1CN(c2ccc(N3CCN(CC(O)Cn4cnc([N+](=O)[O-])c4)CC3)c(F)c2)C(=O)O1 (stereo partly specified),MIC,Staphylococcus aureus [1],6.25 µg/mL
same,MIC,Bacillus cereus,3.12 µg/mL
same,MIC,Klebsiella pneumoniae,> 50 µg/mL
same,MIC,Staphylococcus aureus [2],12.5 µg/mL
same,MIC,Staphylococcus aureus [3],6.25 µg/mL
same,MIC,Streptococcus pyogenes,3.12 µg/mL
CC(=O)NC[C@H]1CN(c2ccc(N3CCN(CCn4ccnc4[N+](=O)[O-])CC3)c(F)c2)C(=O)O1,MIC,Staphylococcus aureus [1],6.25 µg/mL
same,MIC,Bacillus cereus,0.78 µg/mL
same,MIC,Enterococcus faecalis,25 µg/mL
same,MIC,Klebsiella pneumoniae,25 µg/mL
same,MIC,Staphylococcus aureus [2],12.5 µg/mL
same,MIC,Staphylococcus aureus [3],12.5 µg/mL
same,MIC,Streptococcus pyogenes,0.78 µg/mL
CN[C@H](CC(C)C)C(=O)N[C@H]1C(=O)N[C@@H](CC(N)=O)C(=O)N[C@H]2C(=O)N[C@H]3C(=O)N[C@H](C(=O)N[C@H](C(=O)O)c4cc(O)cc(O)c4-c4cc3ccc4O)[C@H](O)c3ccc(c(Cl)c3)Oc3cc2cc(c3O[C@@H]2O[C@H](CO)[C@@H](O)[C@H](O)[C@H]2O[C@H]2C[C@](C)(N)[C@H](O)[C@H](C)O2)Oc2ccc(cc2Cl)[C@H]1O [VANCOMYCIN],MIC,Staphylococcus aureus [1],6.25 µg/mL
same,MIC,Bacillus cereus,0.19 µg/mL
same,MIC,Enterococcus faecalis,0.78 µg/mL
same,MIC,Staphylococcus aureus [2],1.56 µg/mL
same,MIC,Staphylococcus aureus [3],0.39 µg/mL
same,MIC,Streptococcus pyogenes,0.39 µg/mL
CC(=O)NC[C@H]1CN(c2ccc(N3CCN(CCn4c([N+](=O)[O-])cnc4C)CC3)c(F)c2)C(=O)O1,Activity,L929 [4],Toxic
same,Activity,L929 [5],Toxic
same,MIC,Staphylococcus aureus [1],0.78 µg/mL
same,MIC,Bacillus cereus,0.097 µg/mL
same,Activity,L929 [6],Non-toxic
same,MIC,Enterococcus faecalis,3.12 µg/mL
same,MIC,Klebsiella pneumoniae,0.78 µg/mL
same,MIC,Staphylococcus aureus [2],3.12 µg/mL
same,MIC,Staphylococcus aureus [3],3.12 µg/mL
same,MIC,Streptococcus pyogenes,0.78 µg/mL
